Source: ChEMBL document CHEMBL1125740, “Heterocyclic quinones. 17. A new in vivo active antineoplastic drug: 6,7-bis(1-aziridinyl)-4-[[3-(N,N-dimethylamino)propyl]amino]-5,8- quinazolinedione” (J Med Chem, 1991)
Where “and” joins values, the source holds several entries; their conditions need not be identical. Identical values can stand only once.

What was measured:
B16 [1] = experiment: Compound was evaluated in vivo for antitumor activity against B16 melanoma after injecting the compound intravenously for total dose; format: functional, Mus musculus
B16 [2] = experiment: Compound was evaluated in vivo for antitumor activity against B16 melanoma after injecting the compound intravenously for optimal dose; format: functional, Mus musculus
Procedure, shortened: (§1)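 30-60 mg tumor fragments implanted sc by trocar on day 0 into C57Bl/6-derived hosts (B16) or C3H/He-derived hosts (16/C). Drug given iv on days 6, 9 and 13 (B16) or 6, 9 and 12 (16/C), 10 mice per group. Tumors measured by caliper. T/C % taken from median tumor burden of treated vs control groups on day 15 (B16) or day 14 (16/C). Body weight change per mouse recorded at nadir.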

B16 [3] = experiment: Compound was evaluated in vivo for antitumor activity against B16 melanoma after injecting the compound intravenously for change in body weight.; format: functional, Mus musculus; procedure, shortened: as §1
[4] = Compound was evaluated in vivo for antitumor activity against Glasgow osteogenic sarcoma after injecting the compound intravenously for optimal dose; format: functional, Mus musculus
Procedure, shortened: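 Glasgow osteogenic sarcoma in C57Bl/6-derived hosts: 30-60 mg fragments implanted sc by trocar on day 0. Drug given iv on days 3, 6 and 9, 7 mice per group. Tumors measured by caliper. Median tumor burden recorded on day 10. Body weight change per mouse recorded at nadir. Toxicity-related deaths counted.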

L1210 [5] = experiment: Inhibitory activity against L1210 cell growth; format: functional, cell-based; conditions: Mus musculus
Procedure, shortened: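 L1210 cells were grown in RPMI 1640 with 2 mM glutamine and 20% heat-inactivated horse serum at 37 °C under 5% CO2. Drug was added in DMSO (0.5% final) to exponential cells seeded at 0.8×10^5 cells/mL. Coulter counts were done in triplicate at 48 h. IC50 was taken from a regression of probit % growth inhibition against log dose, from one experiment.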

M5076 = experiment: Compound was evaluated in vivo for antitumor activity against M5076 after injecting the compound intravenously for toxicity related death.; format: functional, Mus musculus
L1210 [6] = experiment: Compound was evaluated in vivo for antitumor activity after intraperitoneal administration against L1210(935) for total dose at an optimal dose of 0.2 mg/kg/injection at 1-4 day schedule.; format: functional, Mus musculus
Procedure, shortened: (§2)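 L1210 leukemia, maintained in DBA/2 mice, was given ip as 10⁵ cells on day 0 to F1 hybrid or strain-of-origin mice over 18 g, in groups of 8. Dosing was ip from day 1, and mortality was checked daily. Median day of death counts dying mice only. %ILS = 100×(treated − control median day of death)/control median. Tumor-free survivors were counted on day 60. Weight change is g/mouse at nadir.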

L1210 [7] = experiment: Compound was evaluated in vivo for antitumor activity after intraperitoneal administration against L1210(935) for median day of death at an optimal dose of 0.125 mg/kg/injection at 1,4,7,11day schedule.; format: functional, Mus musculus; procedure, shortened: as §2
L1210 [8] = experiment: Compound was evaluated in vivo for antitumor activity after intraperitoneal administration against L1210(935) for median day of death at an optimal dose of 0.4 mg/kg/injection at 1-4 day schedule.; format: functional, Mus musculus; procedure, shortened: as §2
L1210 [9] = experiment: Compound was evaluated in vivo for antitumor activity after intraperitoneal administration against L1210(935)for change in body weight at an optimal dose of 0.1 mg/kg/injection at 1-4 day schedule.; format: functional, Mus musculus; procedure, shortened: as §2
L1210 [10] = experiment: Compound was evaluated in vivo for antitumor activity after intraperitoneal administration against L1210(935)for % increase in life span at an optimal dose of 0.4 mg/kg/injection at 1-4 day schedule.; format: functional; conditions: Mus musculus, L1210, ip; procedure, shortened: as §2
[11] = Compound was evaluated in vivo for antitumor activity against Lewis Lung cercinoma after injecting the compound intravenously for toxicity related death.; format: functional, Mus musculus
Procedure, shortened: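 Lewis lung carcinoma: 10^6 cells implanted im into C57Bl/6-derived hosts. Drug given iv on days 5, 9 and 13, 10 mice per group. Median tumor burden and weight nadir recorded. Survivors were killed on day 19, and their lungs were fixed in Fekete solution so that macroscopic metastases could be counted.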

P388 [12] = experiment: Compound was evaluated in vivo for antitumor activity after intraperitoneal administration against P388/L-PAM(12) for median day of death at an optimal dose of 0.75 mg/kg/injection; format: functional, Mus musculus
P388 [13] = experiment: Compound was evaluated in vivo for antitumor activity after intraperitoneal administration against P388/L-PAM(12) for mortality range at an optimal dose of 0.75 mg/kg/injection; format: functional, Mus musculus
P388 [14] = experiment: Compound was evaluated in vivo for antitumor activity after intraperitoneal administration against P388/L-PAM(14) for % increase in life span at an optimal dose of 0.5 mg/kg/injection at one day schedule.; format: functional; conditions: Mus musculus, P388, ip, 24 h
P388 [15] = experiment: Compound was evaluated in vivo for antitumor activity after intraperitoneal administration against P388/L-PAM(14) for % increase in life span at an optimal dose of 1 mg/kg/injection; format: functional; conditions: Mus musculus, P388, ip
P388 [16] = experiment: Compound was evaluated in vivo for antitumor activity after intraperitoneal administration against P388/L-PAM(14) for mortality range at an optimal dose of 0.25 mg/kg/injection at 1,4,7,11 day schedule.; format: functional, Mus musculus
P388 [17] = experiment: Compound was evaluated in vivo for antitumor activity after intraperitoneal administration against P388/L-PAM(14) for mortality range at an optimal dose of 0.2 mg/kg/injection at 1,2,3,4 day schedule.; format: functional, Mus musculus
P388 [18] = experiment: Compound was evaluated in vivo for antitumor activity after intraperitoneal administration against P388/L-PAM(14) for tumor free survivors at an optimal dose of 0.2 mg/kg/injection at 1,2,3,4 day schedule.; format: functional, Mus musculus
P388 [19] = experiment: Compound was evaluated in vivo for antitumor activity after intraperitoneal administration against P388/L-PAM(14) for tumor free survivors at an optimal dose of 0.5 mg/kg/injection at one day schedule on day 60; format: functional, Mus musculus
P388 [20] = experiment: Compound was evaluated in vivo for antitumor activity after intraperitoneal administration against P388/L-PAM(14) for mortality range at an optimal dose of 0.4 mg/kg/injection at 1,2,3,4 day schedule.; format: functional, Mus musculus
P388 [21] = experiment: Compound was evaluated in vivo for antitumor activity after intraperitoneal administration against P388 (1303) for tumor free survivors at an optimal dose of 0.75 mg/kg/injection on day 60; format: functional, Mus musculus
P388 [22] = experiment: Compound was evaluated in vivo for antitumor activity after intraperitoneal administration against P388/L-PAM(14) for change in body weight at an optimal dose of 0.25 mg/kg/injection at 1,4,7,11 day schedule.; format: functional, Mus musculus
P388 [23] = experiment: Compound was evaluated in vivo for antitumor activity after intraperitoneal administration against P388/L-PAM(14) for change in body weight at an optimal dose of 0.4 mg/kg/injection at 1,2,3,4 day schedule.; format: functional, Mus musculus
P388 [24] = experiment: Compound was evaluated in vivo for antitumor activity after intraperitoneal administration against P388/L-PAM(14) for % increase in life span at an optimal dose of 0.4 mg/kg/injection at 1,2,3,4 day schedule.; format: functional; conditions: Mus musculus, P388, ip
P388 [25] = experiment: Compound was evaluated in vivo for antitumor activity after intraperitoneal administration against P388 (1313) for % increase in life span at an optimal dose of 0.5 mg/kg/injection; format: functional; conditions: Mus musculus, P388, ip
[26] = Compound was evaluated in vivo for antitumor activity against colon adenocarcinoma 38 after injecting the compound intravenously for total dose.; format: functional, Mus musculus
[27] = Compound was evaluated in vivo for antitumor activity against mammary adenocarcinoma 16/C after injecting the compound intravenously for change in body weight.; format: functional, Mus musculus; procedure, shortened: as §1
[28] = Compound was evaluated in vivo for antitumor activity against mammary adenocarcinoma 16/C after injecting the compound intravenously for optimal dose; format: functional, Mus musculus; procedure, shortened: as §1

With `CN(C)CCCNc1ncnc2c1C(=O)C(N1CC1)=C(N1CC1)C2=O` the Total dose (B16 [1]) was 1.2 mg/kg, the Optimal dose (B16 [2]) was 0.4 mg/kg and 0.2 mg/kg and the “Change in body weight” value (B16 [3]) was 0.9 g mouse-1 and 0.8 g mouse-1. For the same compound, the Optimal dose [4] was 0.36 mg/kg, the IC50 (L1210 [5]) was 0.00102 µg/mL and 2.7 nM and the Toxicity (M5076) was 0. For the same compound, the Total dose (L1210 [6]) was 0.8 mg/kg, the “Median day of death” value (L1210 [7]) was 13 and the “Median day of death” value (L1210 [8]) was 14. For the same compound, the “Change in body weight” value (L1210 [9]) was 0.4 g mouse-1, the ILS at 0.4 mg/kg (L1210 [10]) was 27% and the Toxicity [11] was 0. For the same compound, the “Median day of death” value (P388 [12]) was 15.5, the Mortality (P388 [13]) was 19 and the ILS at 0.5 mg/kg (P388 [14]) was 28%. For the same compound, the ILS at 1 mg/kg (P388 [15]) was 36%, the Mortality (P388 [16]) was 20 days and the Mortality (P388 [17]) was 20 days. It also gave a Survivors (P388 [18]) of 0, a Survivors (P388 [19]) of 0 and a Mortality (P388 [20]) of 27 days. For the same compound, the Survivors (P388 [21]) was 0, the “Change in body weight” value (P388 [22]) was 0.9 g mouse-1 and the g/mouse (P388 [23]) was 0.9. It also gave an ILS at 0.4 mg/kg (P388 [24]) of 43%, an ILS at 0.5 mg/kg (P388 [25]) of 108% and a Total dose [26] of 0.5 mg/kg. For the same compound, the “Change in body weight” value [27] was 0.5 g mouse-1 and 1 g mouse-1 and the Optimal dose [28] was 0.4 mg/kg and 0.2 mg/kg.
